Reference: ChEMBL document CHEMBL3877289, “New family of antimicrobial agents derived from 1,4-naphthoquinone” (Eur J Med Chem, 2016)
Values after ≈ are worked out from the molar mass of the structure shown.

How the values were obtained:
Klebsiella pneumoniae = assay: Antibacterial activity against Klebsiella pneumoniae PCM1 after 20 hrs by microbroth dilution method; type: functional; conditions: PCM1, 20 h
Procedure, shortened: (§1)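 MIC by broth microdilution in Mueller–Hinton broth. Strains were pre-grown 24h at 37 °C with shaking at 180 rpm. Inoculum was 5x10^5 CFU/ml, exposed 20 h at 37 °C to compound (0.001 – 5 mg/ml, DMSO solvent). MIC was the lowest concentration inhibiting observable growth. Tetracycline served as reference. Triplicate.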

Staphylococcus aureus [1] = assay: Antibacterial activity against Staphylococcus aureus ATCC 6538 after 20 hrs by microbroth dilution method; type: functional; conditions: ATCC 6538, 20 h; procedure, shortened: as §1
Pseudomonas aeruginosa = assay: Antibacterial activity against Pseudomonas aeruginosa PCM 2562 after 20 hrs by microbroth dilution method; type: functional; conditions: PCM 2562, 20 h; procedure, shortened: as §1
[2] = Hemolytic activity in human erythrocytes at 1 to 250 ug/mL incubated for 1 hr; type: ADME, cell-based, Erythrocyte; conditions: read-out: Activity
Procedure, shortened: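 Human blood was collected into citrate dextrose anticoagulant. Erythrocytes were spun at 500×g for 10 min at 4 °C, then washed in PBS (10 mM phosphate, pH 7.5; 150 mM NaCl) until the supernatant was clear, and resuspended at 2%. 450 µl of suspension was mixed with compound in 50 µl DMSO (1 - 250 µg/ml), incubated 1h at 37 °C, spun at 5000×g for 10 min, and supernatant A415 was read. Controls: tetracycline and chloramphenicol negative, Triton X-100 (1%) positive.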

Salmonella bongori = assay: Antibacterial activity against Salmonella bongori PCM 2552 after 20 hrs by microbroth dilution method; type: functional; conditions: PCM 2552, 20 h; procedure, shortened: as §1
Escherichia coli = assay: Antibacterial activity against Escherichia coli ATCC 8739 after 20 hrs by microbroth dilution method; type: functional; conditions: ATCC 8739, 20 h; procedure, shortened: as §1
Enterobacter cloacae = assay: Antibacterial activity against Enterobacter cloacae PCM 2569 after 20 hrs by microbroth dilution method; type: functional; conditions: PCM 2569, 20 h; procedure, shortened: as §1
Enterococcus faecalis = assay: Antibacterial activity against Enterococcus faecalis PCM 2673 after 20 hrs by microbroth dilution method; type: functional; conditions: PCM 2673, 20 h; procedure, shortened: as §1
Proteus vulgaris = assay: Antibacterial activity against Proteus vulgaris PCM 2668 after 20 hrs by microbroth dilution method; type: functional; conditions: PCM 2668, 20 h; procedure, shortened: as §1
Staphylococcus aureus [3] = assay: Antibacterial activity against Staphylococcus aureus MNPE assessed as reduction in CFU/ml by <3 logs after 24 hrs; type: functional
Staphylococcus aureus [4] = assay: Antibacterial activity against Staphylococcus aureus MW2 assessed as reduction in CFU/ml by <3 logs after 24 hrs; type: functional; conditions: MW2, 24 h
Staphylococcus aureus [5] = assay: Antibacterial activity against Staphylococcus aureus CDC587 assessed as reduction in CFU/ml by <3 logs after 24 hrs; type: functional; conditions: CDC587, 24 h
Staphylococcus aureus [6] = assay: Antibacterial activity against Staphylococcus aureus MN8 assessed as reduction in CFU/ml by <3 logs after 24 hrs; type: functional; conditions: MN8, 24 h
[7] = Hemolytic activity in human blood cells at 5 ug/mL after 48 hrs by photometric method; type: ADME, cell-based, Erythrocyte; conditions: read-out: Activity
Staphylococcus aureus [8] = assay: Antibacterial activity against Staphylococcus aureus LAC assessed as reduction in CFU/ml by <3 logs after 24 hrs; type: functional

SMILES | MIC (Klebsiella pneumoniae) | MIC (Staphylococcus aureus [1]) | MIC (Pseudomonas aeruginosa) | hemolysis at 1 h [2] | MIC (Salmonella bongori) | MIC (Escherichia coli) | MIC (Enterobacter cloacae) | MIC (Enterococcus faecalis) | MIC (Proteus vulgaris) | MIC (Staphylococcus aureus [3]) | MIC (Staphylococcus aureus [4]) | MIC (Staphylococcus aureus [5]) | MIC (Staphylococcus aureus [6]) | hemolysis at 48 h, 5 ug/mL [7] | MIC (Staphylococcus aureus [8])
COc1cc(NC(C)=O)ccc1C1=CC(=O)c2ccccc2C1=O | 250 µg/mL (≈ 778 µM) | 15.6 µg/mL (≈ 48.5 µM) | 250 µg/mL (≈ 778 µM) | ≤ 2% | 250 µg/mL (≈ 778 µM) | 250 µg/mL (≈ 778 µM) | 250 µg/mL (≈ 778 µM) | – | – | – | – | – | – | – | –
O=C1C=C(c2ccc(N(Cc3ccccc3)Cc3ccccc3)cc2)C(=O)c2ccccc21 | 250 µg/mL (≈ 582 µM) | 250 µg/mL (≈ 582 µM) | 250 µg/mL (≈ 582 µM) | – | 250 µg/mL (≈ 582 µM) | 250 µg/mL (≈ 582 µM) | 250 µg/mL (≈ 582 µM) | 250 µg/mL (≈ 582 µM) | – | – | – | – | – | – | –
COc1cc(N(C)C)ccc1C1=CC(=O)c2ccccc2C1=O | 250 µg/mL (≈ 813 µM) | 7.8 µg/mL (≈ 25.4 µM) | 250 µg/mL (≈ 813 µM) | – | 250 µg/mL (≈ 813 µM) | 250 µg/mL (≈ 813 µM) | 250 µg/mL (≈ 813 µM) | – | – | – | – | – | – | – | –
CC(C)[C@H](NC1=CC(=O)c2ccccc2C1=O)C(=O)O | 500 µg/mL (≈ 1830 µM) | 500 µg/mL (≈ 1830 µM) | 500 µg/mL (≈ 1830 µM) | – | 500 µg/mL (≈ 1830 µM) | 500 µg/mL (≈ 1830 µM) | 500 µg/mL (≈ 1830 µM) | 500 µg/mL (≈ 1830 µM) | 500 µg/mL (≈ 1830 µM) | – | – | – | – | – | –
O=C1C=C(c2ccccc2)C(=O)c2ccccc21 | – | – | 250 µg/mL (≈ 1070 µM) | – | 250 µg/mL (≈ 1070 µM) | – | – | – | – | – | – | – | – | – | –
CN(C)[C@@H]1C(O)=C(C(N)=O)C(=O)[C@@]2(O)C(O)=C3C(=O)c4c(O)cccc4[C@@](C)(O)[C@H]3C[C@@H]12 [TETRACYCLINE] | 15.6 µg/mL (≈ 35.1 µM) | 7.8 µg/mL (≈ 17.6 µM) | 15.6 µg/mL (≈ 35.1 µM) | – | 3.9 µg/mL (≈ 8.78 µM) | 0.5 µg/mL (≈ 1.13 µM) | 7.8 µg/mL (≈ 17.6 µM) | 31.2 µg/mL (≈ 70.2 µM) | 7.8 µg/mL (≈ 17.6 µM) | – | – | – | – | – | –
CC1=CC(=O)c2ccccc2C1=O [MENADIONE] | – | – | – | – | – | – | – | – | – | 3 µg/mL (≈ 17.4 µM) | 3 µg/mL (≈ 17.4 µM) | 3 µg/mL (≈ 17.4 µM) | 3 µg/mL (≈ 17.4 µM) | 3.5% | 3 µg/mL (≈ 17.4 µM)
COC(=O)[C@H](C)NC1=CC(=O)c2ccccc2C1=O | 500 µg/mL (≈ 1930 µM) | 62.5 µg/mL (≈ 241 µM) | 500 µg/mL (≈ 1930 µM) | – | 500 µg/mL (≈ 1930 µM) | 250 µg/mL (≈ 964 µM) | 500 µg/mL (≈ 1930 µM) | 250 µg/mL (≈ 964 µM) | 500 µg/mL (≈ 1930 µM) | – | – | – | – | – | –
Cc1cc(C)c(C2=CC(=O)c3ccccc3C2=O)c(C)c1 | 500 µg/mL (≈ 1810 µM) | 15.6 µg/mL (≈ 56.5 µM) | 500 µg/mL (≈ 1810 µM) | – | 500 µg/mL (≈ 1810 µM) | 500 µg/mL (≈ 1810 µM) | 500 µg/mL (≈ 1810 µM) | – | 500 µg/mL (≈ 1810 µM) | – | – | – | – | – | –
Cc1ccc(C2=CC(=O)c3ccccc3C2=O)cc1C | 500 µg/mL (≈ 1910 µM) | 500 µg/mL (≈ 1910 µM) | 500 µg/mL (≈ 1910 µM) | – | 500 µg/mL (≈ 1910 µM) | 500 µg/mL (≈ 1910 µM) | 500 µg/mL (≈ 1910 µM) | – | 500 µg/mL (≈ 1910 µM) | – | – | – | – | – | –
O=C1C(c2ccccc2)=C(c2ccccc2)C(=O)c2ccccc21 | 500 µg/mL (≈ 1610 µM) | 62.5 µg/mL (≈ 201 µM) | 500 µg/mL (≈ 1610 µM) | – | 500 µg/mL (≈ 1610 µM) | 250 µg/mL (≈ 806 µM) | 500 µg/mL (≈ 1610 µM) | – | 500 µg/mL (≈ 1610 µM) | – | – | – | – | – | –
